Measured values taken from ChEMBL document CHEMBL2331168, “Anticonvulsant evaluation of aminoalkanol derivatives of 2- and 4-methylxanthone” (Bioorg Med Chem, 2013).
The source made the active and inactive calls.

How the values were obtained:
Mus musculus [1] = test: Anticonvulsant activity in albino mouse assessed as protection against subcutaneous pentetrazole-induced seizures at 300 mg/kg, ip after 4 hrs; assay type: functional, organism-based; set-up: dose 300 mg/kg
Outline: (§1)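 Male albino mice (Carworth Farms No. 1) received compound ip in 0.5% methylcellulose, then pentetrazole 85 mg/kg sc in 0.9% NaCl at 0.5 or 4 h. Mice were watched for at least 30 min. Protection meant no threshold seizure, defined as a single clonic spasm lasting at least 5 s. Scored as protected/tested.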

Mus musculus [2] = test: Anticonvulsant activity in albino mouse assessed as protection against maximal electroshock-induced seizures at 30 mg/kg, ip after 4 hrs; assay type: functional, organism-based; set-up: dose 30 mg/kg
Outline: (§2)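 Male albino mice (Carworth Farms No. 1) were given the compound ip as a suspension in 0.5% methylcellulose at 3–300 mg/kg. MES testing was at 0.5 and 4 h, sometimes also at 0.25 and 1 h. Current was 60 Hz, 50 mA, 0.2 s via corneal electrodes, with saline eye drops. Protection meant no hindlimb tonic extension, scored as protected/tested.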

Mus musculus [3] = test: Anticonvulsant activity in albino mouse assessed as protection against maximal electroshock-induced seizures at 300 mg/kg, ip after 4 hrs; assay type: functional, organism-based; set-up: dose 300 mg/kg; outline: as §2
Rattus norvegicus [4] = test: Neurotoxicity in Sprague-Dawley rat assessed as minimal motor impairment at 30 mg/kg, po after 0.5 hrs by rotorod test; settings: in vivo
Mus musculus [5] = test: Anticonvulsant activity in albino mouse assessed as protection against subcutaneous pentetrazole-induced seizures at 30 mg/kg, ip after 0.5 hrs; assay type: functional, organism-based; set-up: dose 30 mg/kg; outline: as §1
Mus musculus [6] = test: Anticonvulsant activity in albino mouse assessed as protection against maximal electroshock-induced seizures at 3 mg/kg, ip after 0.5 hrs; assay type: functional, organism-based; set-up: dose 3 mg/kg; outline: as §2
Mus musculus [7] = test: Anticonvulsant activity in albino mouse assessed as protection against maximal electroshock-induced seizures at 100 mg/kg, ip after 0.5 hrs; assay type: functional, organism-based; set-up: dose 100 mg/kg; outline: as §2
Mus musculus [8] = test: Anticonvulsant activity in ip dosed albino mouse assessed as protection against subcutaneous pentetrazole-induced seizures after 1 hr; assay type: functional
Mus musculus [9] = test: Anticonvulsant activity in ip dosed albino mouse assessed as protection against maximal electroshock-induced seizures after 1 hr; assay type: functional
Outline: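 ED50, with 95% confidence intervals, was the ip dose protecting 50% of mice in the MES test. It was measured at the stated post-dose time in male albino mice given suspensions in 0.5% methylcellulose. MES used 60 Hz, 50 mA, 0.2 s corneal stimulation, and the endpoint was abolition of hindlimb tonic extension.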

Mus musculus [10] = test: Anticonvulsant activity in albino mouse assessed as protection against maximal electroshock-induced seizures at 30 mg/kg, ip after 0.5 hrs; assay type: functional, organism-based; set-up: dose 30 mg/kg; outline: as §2
Mus musculus [11] = test: Anticonvulsant activity in albino mouse assessed as protection against subcutaneous pentetrazole-induced seizures at 300 mg/kg, ip after 0.5 hrs; assay type: functional, organism-based; set-up: dose 300 mg/kg; outline: as §1
Mus musculus [12] = species on record: Mus musculus; test: Protective index, ratio TD50 for albino mouse to ED50 for albino mouse by maximal electroshock-induced seizure test after 1 hr; assay type: functional
Outline: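 Protective index was calculated as mouse ip TD50 (rotorod) divided by mouse ip MES ED50, both obtained by quantitative dose-response testing at the stated post-dose time.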

Rattus norvegicus [13] = test: Neurotoxicity in Sprague-Dawley rat assessed as minimal motor impairment at 30 mg/kg, po after 0.25 hrs by rotorod test; settings: in vivo
Rattus norvegicus [14] = test: Neurotoxicity in Sprague-Dawley rat assessed as minimal motor impairment at 30 mg/kg, po after 4 hrs by rotorod test; settings: in vivo
Mus musculus [15] = test: Anticonvulsant activity in albino mouse assessed as protection against subcutaneous pentetrazole-induced seizures at 100 mg/kg, ip after 4 hrs; assay type: functional, organism-based; set-up: dose 100 mg/kg; outline: as §1
Rattus norvegicus [16] = test: Neurotoxicity in Sprague-Dawley rat assessed as minimal motor impairment at 30 mg/kg, po after 1 hr by rotorod test; settings: in vivo
Rattus norvegicus [17] = test: Neurotoxicity in Sprague-Dawley rat assessed as minimal motor impairment at 30 mg/kg, po after 2 hrs by rotorod test; settings: in vivo
Mus musculus [18] = test: Anticonvulsant activity in albino mouse assessed as protection against subcutaneous pentetrazole-induced seizures at 100 mg/kg, ip after 0.5 hrs; assay type: functional, organism-based; set-up: dose 100 mg/kg; outline: as §1
Mus musculus [19] = test: Anticonvulsant activity in albino mouse assessed as protection against maximal electroshock-induced seizures at 100 mg/kg, ip after 4 hrs; assay type: functional, organism-based; set-up: dose 100 mg/kg; outline: as §2
Mus musculus [20] = test: Anticonvulsant activity in albino mouse assessed as protection against maximal electroshock-induced seizures at 300 mg/kg, ip after 0.5 hrs; assay type: functional, organism-based; set-up: dose 300 mg/kg; outline: as §2
[21] = Neurotoxicity in ip dosed albino mouse assessed as minimal motor impairment after 0.25 hrs by rotorod test; assay type: toxicity, organism-based; settings: in vivo
Outline: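 TD50, with 95% confidence intervals, was the ip dose causing neurotoxicity in 50% of male albino mice. Deficit was judged on the rotorod: a 1 in. knurled rod at 6 rpm, where failure to hold on for 1 min in each of three trials counted as deficit. Read at the stated time after dosing.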

Mus musculus [22] = test: Neurotoxicity in albino mouse assessed as minimal motor impairment at 3 mg/kg, ip after 0.5 hrs by rotorod test; assay type: toxicity, organism-based; set-up: dose 3 mg/kg, route intraperitoneal; settings: in vivo
Outline: (§3)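 Male albino mice (Carworth Farms No. 1) were dosed ip with suspensions in 0.5% methylcellulose and put on a 1 in. knurled rod rotating at 6 rpm at set times after dosing. Neurotoxicity meant failure to stay on the rod for at least 1 min in each of three trials. Scored as impaired/tested.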

Mus musculus [23] = test: Neurotoxicity in albino mouse assessed as minimal motor impairment at 30 mg/kg, ip after 0.5 hrs by rotorod test; assay type: toxicity, organism-based; set-up: dose 30 mg/kg, route intraperitoneal; settings: in vivo; outline: as §3
Mus musculus [24] = test: Neurotoxicity in albino mouse assessed as minimal motor impairment at 100 mg/kg, ip after 4 hrs by rotorod test; assay type: toxicity, organism-based; set-up: dose 100 mg/kg, route intraperitoneal; settings: in vivo; outline: as §3
Mus musculus [25] = test: Anticonvulsant activity in albino mouse assessed as protection against subcutaneous pentetrazole-induced seizures at 30 mg/kg, ip after 4 hrs; assay type: functional, organism-based; set-up: dose 30 mg/kg; outline: as §1
Mus musculus [26] = test: Neurotoxicity in albino mouse assessed as minimal motor impairment at 30 mg/kg, ip after 4 hrs by rotorod test; assay type: toxicity, organism-based; set-up: dose 30 mg/kg, route intraperitoneal; settings: in vivo; outline: as §3
Mus musculus [27] = test: Neurotoxicity in albino mouse assessed as minimal motor impairment at 300 mg/kg, ip after 4 hrs by rotorod test; assay type: toxicity, organism-based; set-up: dose 300 mg/kg, route intraperitoneal; settings: in vivo; outline: as §3
Mus musculus [28] = test: Neurotoxicity in albino mouse assessed as minimal motor impairment at 10 mg/kg, ip after 0.5 hrs by rotorod test; assay type: toxicity, organism-based; set-up: dose 10 mg/kg, route intraperitoneal; settings: in vivo; outline: as §3
Mus musculus [29] = test: Anticonvulsant activity in albino mouse assessed as protection against maximal electroshock-induced seizures at 100 mg/kg, ip after 1 hr; assay type: functional, organism-based; set-up: dose 100 mg/kg; outline: as §2
Mus musculus [30] = test: Anticonvulsant activity in albino mouse assessed as protection against maximal electroshock-induced seizures at 100 mg/kg, ip after 0.25 hrs; assay type: functional, organism-based; set-up: dose 100 mg/kg; outline: as §2
Mus musculus [31] = test: Neurotoxicity in albino mouse assessed as minimal motor impairment at 100 mg/kg, ip after 0.25 hrs by rotorod test; assay type: toxicity, organism-based; set-up: dose 100 mg/kg, route intraperitoneal; settings: in vivo; outline: as §3
Mus musculus [32] = test: Neurotoxicity in albino mouse assessed as minimal motor impairment at 100 mg/kg, ip after 1 hr by rotorod test; assay type: toxicity, organism-based; set-up: dose 100 mg/kg, route intraperitoneal; settings: in vivo; outline: as §3

## CC[C@@H](CO)NCc1ccc2oc3cc(OC)ccc3c(=O)c2c1
Mus musculus [1]
  Activity: inactive
Mus musculus [2]
  Activity: inactive
Mus musculus [3]
  Activity: Active
Rattus norvegicus [4]
  Activity: Non-toxic
Mus musculus [5]
  Activity: inactive
Mus musculus [6]
  Activity: inactive
Mus musculus [7]
  Activity: Active
Mus musculus [8]
  ED50: > 200 mg/kg
Mus musculus [9]
  ED50: 47.6 mg/kg
Mus musculus [10]
  Activity: Active
Mus musculus [11]
  Activity: inactive
Mus musculus [12]
  Ratio TD50/ED50: >8.41
Rattus norvegicus [13]
  Activity: Non-toxic
Rattus norvegicus [14]
  Activity: Non-toxic
Mus musculus [15]
  Activity: inactive
Rattus norvegicus [16]
  Activity: Non-toxic
Rattus norvegicus [17]
  Activity: Non-toxic
Mus musculus [18]
  Activity: inactive
Mus musculus [19]
  Activity: Active
Mus musculus [20]
  Activity: Active
[21]
  TD50 at 0.25 h: > 400 mg/kg
Mus musculus [22]
  Activity: Non-toxic
Mus musculus [23]
  Activity: Non-toxic
Mus musculus [24]
  Activity: Non-toxic
Mus musculus [25]
  Activity: inactive
Mus musculus [26]
  Activity: Non-toxic
Mus musculus [27]
  Activity: Toxic
Mus musculus [28]
  Activity: Non-toxic

## COc1ccc2c(=O)c3cccc(CN(C)C(C)CO)c3oc2c1 (racemic)
Mus musculus [2]
  Activity: inactive
Mus musculus [3]
  Activity: Active
Mus musculus [5]
  Activity: inactive
Mus musculus [7]
  Activity: inactive
Mus musculus [10]
  Activity: inactive
Mus musculus [11]
  Activity: inactive
Mus musculus [29]
  Activity: inactive
Mus musculus [15]
  Activity: inactive
Mus musculus [30]
  Activity: inactive
Mus musculus [18]
  Activity: inactive
Mus musculus [19]
  Activity: inactive
Mus musculus [31]
  Activity: Non-toxic
Mus musculus [20]
  Activity: Active
Mus musculus [24]
  Activity: Non-toxic
Mus musculus [27]
  Activity: Non-toxic
Mus musculus [32]
  Activity: Non-toxic
